Assay outcomes (PubChem)
Runt-SMMHC FRET – inhibitors of human RUNX1 Runt domain binding to CBFb-SMMHC; inhibition, % at 20 µM; Q01196+Q13951; Cerulean-Runt/Venus-CBFb-SMMHC FRET ratio 530/480, 1 h; 220,000 tested, 0.74% active;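 active = mean inhibition across duplicate retests at 20 µM reaching about 50%, limit read from the data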;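 also: 0% = DMSO wells and 100% = wells with excess untagged CBFb-SMMHC; inhibitors lower the FRET ratio by blocking Runt binding to CBFb-SMMHC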
Target sequence (Q01196 whole entry, looked up, the tested form may be a part): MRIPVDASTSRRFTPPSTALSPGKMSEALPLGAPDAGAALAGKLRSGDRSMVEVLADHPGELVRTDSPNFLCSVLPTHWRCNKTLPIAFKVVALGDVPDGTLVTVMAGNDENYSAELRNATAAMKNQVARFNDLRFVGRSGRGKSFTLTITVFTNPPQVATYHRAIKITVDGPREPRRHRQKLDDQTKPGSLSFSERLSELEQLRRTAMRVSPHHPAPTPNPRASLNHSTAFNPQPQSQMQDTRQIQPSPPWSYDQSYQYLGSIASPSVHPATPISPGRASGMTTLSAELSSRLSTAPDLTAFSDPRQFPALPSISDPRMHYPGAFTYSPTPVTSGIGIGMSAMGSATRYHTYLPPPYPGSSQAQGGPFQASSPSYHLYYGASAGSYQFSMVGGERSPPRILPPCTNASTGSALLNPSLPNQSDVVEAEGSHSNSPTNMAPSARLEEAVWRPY
Target sequence (Q13951 whole entry, looked up, the tested form may be a part): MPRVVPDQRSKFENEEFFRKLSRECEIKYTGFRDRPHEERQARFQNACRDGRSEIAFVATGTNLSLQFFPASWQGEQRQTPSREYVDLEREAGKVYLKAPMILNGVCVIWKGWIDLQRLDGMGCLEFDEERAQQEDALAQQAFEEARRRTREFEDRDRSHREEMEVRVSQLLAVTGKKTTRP
Runt-CBFb FRET – inhibitors of human RUNX1 Runt domain binding to CBFb; Q01196+Q13951; Cerulean-Runt/Venus-CBFb FRET ratio 530/480, 1 h; 220,000 tested, 0.46% active; AID 1496; inhibition, % at 20 µM;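 active = inhibition over about 50% at 20 µM in the single-dose screen, limit read from the data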;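 also: 0% = DMSO wells and 100% = excess unlabeled CBFb competitor control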
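Buffer or medium: Tris pH 7.5 buffer with BSA. Assay system: Cerulean-labeled Runt domain protein. Amount: each fluorescent fusion protein 100 nM. Read-out basis: loss of energy transfer signal. Incubation: 1 h compound exposure, room temperature. Probe or stimulus: Venus-CBFb binding partner, 100 nM. Detection: FRET, excitation 422 nm, emission at 530 and 480 nm.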
RanGTP-Impb inh – disruptors of Ran-importin-beta complex formation – biochemical, FRET, CFP-Ran, YFP-importin-beta, homogeneous, primary screen; cell-free CFP-Ran/YFP-importin-beta FRET ratio; inhibition, % (concentration not given with the values); 300,000 tested, 1.1% active;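 active = more than half of the replicate wells show a fall in the fluorescence ratio signal beyond about 16%, limit read from the data, passing the limit was not always enough; inconclusive = exactly half of the replicate wells pass the set limit; inactive = fewer than half of replicates pass the limit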;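 also: 0% = DMSO wells and 100% = Ran loaded with GDP instead of GTP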
Wee1 degr inh – blocks degradation of human Wee1 kinase. reporter increase, % at 5 µM. P30291. AID 1321. HeLa Luc-Wee1K328M stability, luciferase luminescence; 100% = proteasome inhibitor MG132 effect. 220,000 tested, 1.2% active;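 active = activation above the mean of all tested compounds plus 3 SD, set per screening run, cut at about 8.8% in these data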;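 also: cells exposed to compound for 20 h before luminescence read; 0% = DMSO alone and 100% = MG132 at 30 µM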
PHOSPHO1 inh – PHOSPHO1 (human) inhibition. recombinant PHOSPHO1, absorbance phosphatase assay. inhibition, % at 13.3 µM. 290,000 tested, 1.1% active. AID 1565; in the data active = inhibition above about 60%
Efa HMGR inh – E. faecalis class II HMG-CoA reductase inhibition | inhibition, % at 10 µM | 190,000 tested, 0.41% active | purified E. faecalis HMGR, NADPH absorbance 340 nm kinetic;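 active = inhibition above a set limit, the median over all tested compounds plus 3 SD, cut at about 9.5% in these data; inconclusive = no clear call, values can overlap the other calls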;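 also: enzyme runs in reverse so mevalonate oxidation gives rising NADPH absorbance; 0% = complete reaction with DMSO and 100% = background rate lacking mevalonate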
Wee1 stab conf – human Wee1 degradation inhibition, confirmation. shares compounds with Wee1 degr inh. HeLa Luc-Wee1K328M degradation, luminescence; vehicle 0%, proteasome-blocked wells 100%. activation, % at 5 µM. 1,100 tested, 4% active. AID 1410; in the data active = activation above about 8.9%
* marks the source's active call; other numbers are inactive results; ? = inconclusive; nt = no result shown. Only some compounds are listed: those with a hit (about 3.4% of all), similar ones and a draw of the others.

SMILES	Runt-SMMHC FRET	Runt-CBFb FRET	RanGTP-Impb inh	Wee1 degr inh	PHOSPHO1 inh	Efa HMGR inh	Wee1 stab conf
C/C(=N\NC(=O)c1ccc(Cl)cc1)c1ccccn1	nt	nt	6	nt	24	nt	nt
O=C(CSc1nc(-c2ccc(F)cc2)nc2c1Cc1ccccc1O2)Nc1ccc(C(=O)O)cc1	-3	43	nt	-1	-86	1	nt
Cc1ccc(/C=N/NC(=O)c2ccc3ccccc3c2)s1	nt	nt	2	nt	41	nt	nt
CC1C(=O)N2CCCc3cc(S(=O)(=O)N4CCN(c5ccccc5F)CC4)cc1c32 (centres undefined)	nt	nt	-1	nt	36	nt	nt
COc1ccc(Nc2nc(Cl)nc(Nc3ccc(OC)cc3)n2)cc1	4	-2	4	13*	2	2	2
COc1ccc(Br)cc1CNC(=O)Cn1nc(C)n2cccc2c1=O	nt	nt	2	nt	22	nt	nt
COc1cccc(OC)c1OCC(O)CN1CCN(c2ccccc2)CC1 (centres undefined)	0	-2	3	1	-2	4	nt
O=C(CN1CCOCC1)N/N=C/C=C/c1ccccc1	0	-1	-3	23*	48	0	0
CCN(CC(=O)NCc1cccs1)c1ccc(S(=O)(=O)N2CCCC2)cn1	1	3	-1	14*	21	8	2
CC(C)(C)NC(=O)Cc1ccc(Cl)c(Cl)c1	2	0	1	0	24	-1	nt
Cc1nnc(SCC(=O)Nc2sc3c(c2C(=O)c2ccccc2)CCCC3)s1	-3	-1	10	6	1	-4	nt
Cc1ccc(O)c(-c2cc3ccccc3[nH]2)c1	-2	3	-5	11*	20	-1	0
CC(=O)OCC(=O)c1ccc2ccn(C(C)=O)c2c1	1	0	-5	14*	-3	-2	0
COCCn1c(=N)c(C(=O)NCc2ccco2)cc2c(=O)n3ccccc3nc21	41	11	nt	4	-5	-1	nt
CC(/C=N/NC(=O)c1ccc(Cn2cc([N+](=O)[O-])cn2)o1)=C\c1ccccc1	nt	nt	1	nt	32	nt	nt
O=C(COc1ccc2c3c(c(=O)oc2c1)CCCC3)NCCCN1CCOCC1	nt	nt	2	nt	24	nt	nt
CC(C)=CCc1c(O)ccc2c1OC(c1ccc(O)c(O)c1)CC2=O (centres undefined)	-2	10	-1	33*	-8	-1	2
Clc1nc(-c2ccccc2)ncc1Oc1ccccc1	nt	nt	2	nt	nt	nt	nt
CC(=O)Nc1ccc(C(O)(C(F)(F)F)C(F)(F)F)cc1	3	-1	5	12*	20	-4	2
O=C(CNC(=O)c1ccncc1)N/N=C/c1ccc(O)cc1O	4	2	4	13*	3	nt	2
CC(=C/c1ccccc1)/C=N/NC(=O)c1ccccn1	4	-1	2	32*	20	nt	-2
Cc1ccc(NC(=O)Nc2nnc(-c3ccncc3)s2)cc1C	nt	nt	1	2	-15	-4	nt
Cn1c(CNc2ccc(Cl)cc2)nc2ccccc21	1	0	-2	13*	0	0	8
Cc1cc(C)c(NC(=O)CNC(=O)COC(=O)/C=C/c2cccs2)c(C)c1	nt	nt	-2	nt	nt	nt	nt
CC(C)OCCCNC(=O)C(C)Oc1ccccc1 (centres undefined)	-2	2	2	-2	-2	-1	nt
SMILES	Runt-SMMHC FRET	Runt-CBFb FRET	RanGTP-Impb inh	Wee1 degr inh	PHOSPHO1 inh	Efa HMGR inh	Wee1 stab conf
O=C(NNC(=S)Nc1cccc(C(F)(F)F)c1)c1ccccc1Cl	6	3	1	12*	54	-4	5
CCOC(=O)C1=c2/c(=C/c3ccncc3)c(N)c(C(=O)OC)n2C(=O)C(c2ccncc2)S1 (centres undefined)	-5	-6	5	19*	37	-5	1
CN1CCN(C(=O)c2cc3sc4ccccc4c3s2)CC1	-2	3	?	14*	8	nt	1
Cc1cccc(CCNC(=O)COc2cc(=O)n(C)c3ccccc23)c1	0	-8	8	11*	7	-2	-1
Cc1cc(O)c(-c2cc(C(=O)Nc3cccnc3)[nH]n2)cc1C	-1	0	-2	18*	37	nt	4
CN(Cc1ccccc1)C(=O)C1CCN(S(=O)(=O)c2cccc3nsnc23)CC1	nt	nt	?	nt	58	nt	nt
Nc1cccc(C2=Nc3cccc4cccc(c34)N2)c1	-7	-1	?	12*	-18	0	1
Cc1ccc(C(=O)NNC(=S)NC(=O)COc2ccccc2)cc1	1	12	1	14*	97*	-7	3
CCN(CC)c1ccc(/C=N/NC(=O)c2cnccn2)cc1	-7	-1	2	15*	-8	-6	19*
CSc1ccc(CCNC(=O)c2cc(-c3ccccc3)c(N3CCOCC3)s2)cc1	nt	nt	-4	nt	27	nt	nt
COCCCN(Cc1ccccn1)S(=O)(=O)Cc1ccccc1	1	-1	nt	-2	0	1	nt
Cc1ccc(/C=N/NC(=O)c2ccc3c(c2)OCCO3)s1	0	0	1	12*	10	nt	11*
C(=N\Nc1nc2ccccc2[nH]1)/c1ccc2c(c1)OCCO2	4	1	5	11*	28	nt	0
CCN1C(=O)c2ccc(C(=O)Nc3ncc(C)s3)cc2C1=O	-4	2	0	-2	47	-1	nt
O=C(C1CC1)N1CCC(C(O)(c2ccccc2)c2ccccc2)CC1	-2	2	-1	1	9	-4	nt
O=[N+]([O-])c1ccc(NC(=S)NCCc2ccccc2)cc1	-1	-2	7	1	-21	-4	nt
COc1ccc(C2N=C(c3ccccc3)C(C)(C)N2O)cc1 (centres undefined)	0	2	6	31*	7	-3	1
Cc1c(O)ccc2c(O)c(NC(=O)c3ccc4c(c3)CCC(C)(C)O4)c(=O)oc12	-2	-1	4	12*	30	nt	-1
Cc1nn(-c2ccccc2)c(C)c1/C=N/NC(=O)c1cc(C2CC2)[nH]n1	0	1	3	0	5	-2	nt
Cc1ccc(Nc2nc(-c3ccncc3)cs2)cc1	-3	-3	3	18*	8	-1	7
CN1C(=O)C(CC(=O)Nc2ccc(F)cc2)N(CCCc2ccccc2)C1=S (centres undefined)	5	0	0	4	23	-6	nt
